The record followed here is ChEMBL document CHEMBL3745614, “Potent and selective N-(4-sulfamoylphenyl)thiourea-based GPR55 agonists” (Eur J Med Chem, 2016).

Assay [1] has as its target T1, G-protein coupled receptor 55 (Homo sapiens, UniProt Q9Y2T6). The assay can be described thus: Agonist activity at human GPR55 expressed in CHOK1 cells at 10 uM by pathHunter beta-arrestin assay relative to LPI. It is filed as cell-based. To be noted: CHO-K1. In a few lines: (§1)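 PathHunter eXpress GPR55 CHO-K1 β-arrestin kit run per the kit protocol, compounds screened at 10 μM. Luminescence read and expressed as percentage of the signal from bovine liver LPI at 1 μM. Mean with range of two experiments, each done in duplicate.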

Assay [2] deals with Cannabinoid receptor 1 (Homo sapiens) (UniProt P21554). The assay can be described thus: Agonist activity at CBR1 (unknown origin) assessed as [35S]GTPgammaS binding at 10 uM by […] assay relative to control. It counts as functional. (In general: GTPγS resists hydrolysis and so accumulates on activated G proteins.)
Cannabinoid receptor 1 (Homo sapiens), sequence (P21554 whole entry): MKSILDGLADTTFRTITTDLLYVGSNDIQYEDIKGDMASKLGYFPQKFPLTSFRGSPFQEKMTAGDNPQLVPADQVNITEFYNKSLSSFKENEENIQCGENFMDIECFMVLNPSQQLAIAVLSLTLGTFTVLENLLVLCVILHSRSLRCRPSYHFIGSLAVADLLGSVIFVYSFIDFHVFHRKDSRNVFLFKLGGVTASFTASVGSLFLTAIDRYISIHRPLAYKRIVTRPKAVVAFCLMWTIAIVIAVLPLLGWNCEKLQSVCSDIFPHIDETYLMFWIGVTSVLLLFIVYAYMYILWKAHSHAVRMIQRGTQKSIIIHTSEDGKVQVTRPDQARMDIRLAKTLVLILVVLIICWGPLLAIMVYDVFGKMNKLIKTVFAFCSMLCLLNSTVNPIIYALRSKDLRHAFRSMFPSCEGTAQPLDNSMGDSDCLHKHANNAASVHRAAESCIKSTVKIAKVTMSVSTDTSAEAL
The target of assay [3] is Cannabinoid receptor 2 (Homo sapiens) (UniProt P34972). The assay can be described thus: Antagonist activity at human CBR2 assessed as [35S]GTPgammaS binding at 10 uM by […] assay relative to control. It is filed as functional. On the set-up: scale not given: the % may be the effect or the level left.
Cannabinoid receptor 2 (Homo sapiens), sequence (P34972 whole entry): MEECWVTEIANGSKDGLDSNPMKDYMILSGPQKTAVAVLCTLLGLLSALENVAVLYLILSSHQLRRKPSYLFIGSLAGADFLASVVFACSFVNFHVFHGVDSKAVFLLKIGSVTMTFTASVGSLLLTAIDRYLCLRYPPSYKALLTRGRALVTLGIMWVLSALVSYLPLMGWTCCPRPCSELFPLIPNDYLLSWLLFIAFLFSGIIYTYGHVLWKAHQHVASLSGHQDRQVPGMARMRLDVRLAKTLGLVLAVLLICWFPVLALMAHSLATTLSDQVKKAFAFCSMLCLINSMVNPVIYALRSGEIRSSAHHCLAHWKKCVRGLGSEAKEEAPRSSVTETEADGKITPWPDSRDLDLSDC
The target is the same in assay [4]. The assay can be described thus: Agonist activity at CBR2 (unknown origin) assessed as [35S]GTPgammaS binding at 10 uM by […] assay relative to control. It is filed as functional.
The target of assay [5] is T2, Fatty-acid amide hydrolase 1 (Homo sapiens) (UniProt O00519).
T2 sequence (whole entry): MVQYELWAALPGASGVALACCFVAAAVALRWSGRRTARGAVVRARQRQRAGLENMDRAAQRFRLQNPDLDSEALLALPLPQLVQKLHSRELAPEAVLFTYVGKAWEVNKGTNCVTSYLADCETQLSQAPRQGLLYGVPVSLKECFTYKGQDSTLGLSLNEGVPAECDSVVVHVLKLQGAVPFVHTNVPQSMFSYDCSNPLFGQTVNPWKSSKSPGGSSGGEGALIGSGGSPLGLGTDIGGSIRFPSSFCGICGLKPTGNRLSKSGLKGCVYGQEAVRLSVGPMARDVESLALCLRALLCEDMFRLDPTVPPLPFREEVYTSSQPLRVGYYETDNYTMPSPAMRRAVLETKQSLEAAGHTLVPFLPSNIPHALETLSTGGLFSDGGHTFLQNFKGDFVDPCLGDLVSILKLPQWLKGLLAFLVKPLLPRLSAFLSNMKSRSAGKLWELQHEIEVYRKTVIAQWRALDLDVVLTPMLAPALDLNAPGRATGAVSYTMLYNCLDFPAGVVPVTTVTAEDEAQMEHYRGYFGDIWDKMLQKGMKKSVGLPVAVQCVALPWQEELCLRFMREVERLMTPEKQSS
The assay can be described thus: Inhibition of human FAAH expressed in African green monkey COS-7 cell membranes using [3H]-AEA as substrate assessed as residual activity at 10 uM preincubated for 10 mins followed by substrate addition measured after 10 mins by liquid scintillation counting analysis relative to control. Put shortly: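 Membranes of COS-7 cells overexpressing hFAAH, 1 μg protein per incubation. Substrate 20 μM AEA including 10 nM [3H]AEA (60 Ci/mmol). Compounds tested at 10 μM.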

Assay [6] addresses T3, Monoglyceride lipase (Homo sapiens) (UniProt Q99685).
T3 sequence (whole entry): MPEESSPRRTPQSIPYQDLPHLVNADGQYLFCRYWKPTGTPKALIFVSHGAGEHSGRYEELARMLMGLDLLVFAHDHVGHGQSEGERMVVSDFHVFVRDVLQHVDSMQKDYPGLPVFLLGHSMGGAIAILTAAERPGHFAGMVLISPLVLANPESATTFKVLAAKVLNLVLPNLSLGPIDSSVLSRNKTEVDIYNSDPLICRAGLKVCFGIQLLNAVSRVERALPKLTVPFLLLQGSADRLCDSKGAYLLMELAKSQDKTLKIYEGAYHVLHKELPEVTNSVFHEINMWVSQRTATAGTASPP
The assay can be described thus: Inhibition of human MGL expressed in […] cells using 2AG as substrate assessed as residual activity at 10 uM preincubated for 10 mins followed by substrate addition measured after 10 mins by HPLC analysis. It is filed as cell-based. In a few lines: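 Lysates of HEK cells overexpressing hMGL, 2.5 μg protein per incubation, substrate at 50 μM. Compounds tested at 10 μM.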

Assay [7] has as its target T4, Lysophosphatidylserine lipase ABHD12 (Homo sapiens) (UniProt Q8N2K0).
T4 sequence (whole entry): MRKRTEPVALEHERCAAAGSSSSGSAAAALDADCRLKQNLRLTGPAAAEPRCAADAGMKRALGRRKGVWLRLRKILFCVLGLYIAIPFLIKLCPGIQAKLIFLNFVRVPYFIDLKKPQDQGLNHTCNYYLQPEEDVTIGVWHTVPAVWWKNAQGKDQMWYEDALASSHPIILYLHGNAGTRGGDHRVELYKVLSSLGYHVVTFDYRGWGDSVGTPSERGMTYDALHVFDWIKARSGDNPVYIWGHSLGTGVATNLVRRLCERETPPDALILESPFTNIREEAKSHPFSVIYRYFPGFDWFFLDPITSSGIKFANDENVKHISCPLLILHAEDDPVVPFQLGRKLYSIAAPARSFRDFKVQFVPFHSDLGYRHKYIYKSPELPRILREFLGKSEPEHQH
The assay can be described thus: Inhibition of human ABHD12 expressed in […] cells using 2-AG as substrate assessed as glycerol liberation at 10 uM preincubated for 30 mins followed by 2-AG addition measured for 90 mins by fluorescent glycerol assay relative to control. It is filed as cell-based. Details: scale not given: the % may be the effect or the level left. Put shortly:
(§2)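 Lysates of HEK293 cells transiently overexpressing hABHD6 or hABHD12, 0.3 μg protein/well. Pretreated 30 min with DMSO or compound, then 2-AG added (12.5 μM final). Glycerol release coupled enzymatically to H2O2-dependent resorufin formation; fluorescence (ex 530/em 590 nm) followed kinetically for 90 min.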

The target of assay [8] is T5, Monoacylglycerol lipase ABHD6 (Homo sapiens) (UniProt Q9BV23).
T5 sequence (whole entry): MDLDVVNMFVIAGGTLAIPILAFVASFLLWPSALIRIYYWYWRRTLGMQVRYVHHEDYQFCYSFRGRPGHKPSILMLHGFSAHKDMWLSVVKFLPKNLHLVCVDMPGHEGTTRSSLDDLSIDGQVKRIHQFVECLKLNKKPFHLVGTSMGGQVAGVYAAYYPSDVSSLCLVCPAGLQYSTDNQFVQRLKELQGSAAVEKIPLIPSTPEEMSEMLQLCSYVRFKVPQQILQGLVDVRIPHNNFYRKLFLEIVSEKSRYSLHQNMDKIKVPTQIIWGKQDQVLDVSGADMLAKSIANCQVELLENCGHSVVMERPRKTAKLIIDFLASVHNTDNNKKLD
The assay can be described thus: Inhibition of human ABHD6 expressed in […] cells using 2-AG as substrate assessed as glycerol liberation at 10 uM preincubated for 30 mins followed by 2-AG addition measured for 90 mins by fluorescent glycerol assay relative to control. It is filed as cell-based. On the set-up: scale not given: the % may be the effect or the level left. In a few lines: as §2

Assay [9] concerns the target T5, Monoacylglycerol lipase ABHD6 (Homo sapiens). The assay can be described thus: Inhibition of human ABHD6 expressed in […] cells using 2-AG as substrate assessed as glycerol liberation at 1 uM preincubated for 30 mins followed by 2-AG addition measured for 90 mins by fluorescent glycerol assay relative to control. It is filed as cell-based. Details: scale not given: the % may be the effect or the level left. In a few lines: as §2

The target in assay [10] is T1, G-protein coupled receptor 55. The assay can be described thus: Agonist activity at human GPR55 expressed in CHOK1 cells at 10 uM by pathHunter beta-arrestin assay relative to control. The following applies: CHO-K1. It counts as cell-based. Put shortly: as §1
Assay [11] has as its target Cannabinoid receptor 1 (Homo sapiens) (UniProt P21554). The assay can be described thus: Antagonist activity at human CBR1 assessed as [35S]GTPgammaS binding at 10 uM by radiometric assay relative to control. Details: scale not given: the % may be the effect or the level left.

T1 sequence (Q9Y2T6 whole entry): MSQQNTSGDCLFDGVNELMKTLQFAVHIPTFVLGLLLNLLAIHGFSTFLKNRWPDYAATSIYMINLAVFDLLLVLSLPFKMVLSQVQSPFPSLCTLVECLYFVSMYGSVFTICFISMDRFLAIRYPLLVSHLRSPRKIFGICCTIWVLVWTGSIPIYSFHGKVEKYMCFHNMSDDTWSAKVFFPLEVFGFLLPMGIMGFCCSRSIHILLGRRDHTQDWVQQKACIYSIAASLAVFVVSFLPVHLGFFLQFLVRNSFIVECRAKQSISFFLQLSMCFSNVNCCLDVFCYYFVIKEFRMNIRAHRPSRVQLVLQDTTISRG

Regarding `COc1ccc(C(=O)NC(=S)Nc2ccc(S(=O)(=O)NC(C)C)cc2)cc1`, the Activity in assay [1] was determined as 62%; in assay [2], 93%; in [3], 92%; in assay [4], 90%; in assay [5], 103%; in [6], 93%. Moreover, the Activity in assay [7] amounted to 78%; in [8], 66%; in assay [9] it was 102%; in assay [10] it was 91%; in assay [11] it was 95%.
Regarding `NS(=O)(=O)c1ccc(NC(=S)NC(=O)c2ccc(-c3ccccc3)cc2)cc1`, the Activity in [2] was found to be 147%; in [3] it was 89%; in assay [4], 95%; in assay [5], 34%; in assay [6], 94%; in assay [7], 84%. Further, the Activity in assay [8] stood at 85%; in assay [10], 150%; in [11], 119%.
Consider `O=C(NC(=S)Nc1ccc(S(=O)(=O)Nc2ccc(Cl)cc2)cc1)c1ccc(-c2ccccc2)cc1`, for which the Activity in assay [1] worked out at 158%; in [2], 93%; in [3], 101%; in assay [4] it was 94%; in assay [5], 89%; in [6], 105%. In addition, the Activity was 82% in assay [7], 93% in assay [8], 231% in assay [10] and 84% in assay [11].
For the compound `CCCCc1ccc(NS(=O)(=O)c2ccc(NC(=S)NC(=O)c3ccc(-c4ccccc4)cc3)cc2)cc1`, the Activity is 91% in assay [1]; 96% in [2]; 100% in assay [3]; 90% in assay [4]; 95% in assay [5]; 104% in [6]. Also, the Activity turned out to be 83% in [7], 97% in assay [8], 134% in [10] and 78% in assay [11].
`C=CCN(CC=C)S(=O)(=O)c1ccc(NC(=S)NC(=O)c2ccc(-c3ccccc3)cc2)cc1`: the Activity was found to be 95% in assay [2]; 105% in assay [3]; 100% in assay [4]; 92% in assay [5]; 96% in assay [6]; 72% in [7]. For the same compound, the figures for the Activity in [8], in assay [10] and in assay [11] were 74%, 176% and 80%, respectively.
As for `CC(=O)NS(=O)(=O)c1ccc(NC(=S)NC(=O)c2cccc3ccccc23)cc1`, the Activity in assay [1] worked out at 66%; in assay [2], 96%; in [3] it was 97%; in assay [4], 94%; in assay [5], 107%; in assay [6], 98%. For the same compound, the Activity in assay [7] is 82%; in assay [8] it was 88%; in assay [10], 99%; in assay [11], 101%.
As for `Cc1ccc(C(=O)NC(=S)Nc2ccc(S(=O)(=O)NC(C)C)cc2)c(Br)c1`, the Activity in assay [1] amounted to 70%; in assay [2] it was 103%; in [3], 100%; in [4], 88%; in assay [5], 97%; in assay [6], 89%. Further, the Activity in assay [7] amounted to 74%; in assay [8] it was 59%; in assay [9], 106%; in [10], 105%; in assay [11], 88%.
With `CC(=O)NS(=O)(=O)c1ccc(NC(=S)NC(=O)c2ccc(C(C)C)cc2)cc1`, the Activity in assay [1] is 67%; in assay [2] it was 100%; in [3], 92%; in [4], 96%; in [5], 103%; in assay [6], 99%. For the same compound, the Activity was determined as 88% in assay [7], 81% in assay [8], 99% in [10] and 98% in [11].
